Experimental data reported in ChEMBL document CHEMBL3868629, “Discovery of novel N-phenyl 1,4-dihydropyridines with a dual mode of antimycobacterial activity” (Bioorg Med Chem Lett, 2016).

Legend:
[1] = test system: Mycobacterium tuberculosis; experiment: Antitubercular activity against Mycobacterium tuberculosis H37Rv expressing GFP assessed as growth inhibition at 1 ug/ml measured after 7 days by fluorescence analysis relative to control; format: functional; conditions: 168 h, read-out: GI
How it was run: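 GFP-expressing H37Rv cultured in 7H9 with 10% OADC, 0.05% Tween 80 and 0.2% glycerol, sealed under an air-permeable membrane. Growth was read as fluorescence (excitation 485 nm, emission 528 nm) after seven days, in triplicate. Fluorescence tracks bacterial growth.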

[2] = biological target: ATP-dependent translocase ABCB1 (Homo sapiens, UniProt P08183); experiment: Inhibition of human ABCB1 expressed in mouse T-lymphoma cells assessed as rhodamine-123 accumulation by measuring fluorescence activity ratio at 1 uM by flow cytometry relative to control; format: cell-based
Chain of ATP-dependent translocase ABCB1 (P08183 whole entry, the tested form may be a part): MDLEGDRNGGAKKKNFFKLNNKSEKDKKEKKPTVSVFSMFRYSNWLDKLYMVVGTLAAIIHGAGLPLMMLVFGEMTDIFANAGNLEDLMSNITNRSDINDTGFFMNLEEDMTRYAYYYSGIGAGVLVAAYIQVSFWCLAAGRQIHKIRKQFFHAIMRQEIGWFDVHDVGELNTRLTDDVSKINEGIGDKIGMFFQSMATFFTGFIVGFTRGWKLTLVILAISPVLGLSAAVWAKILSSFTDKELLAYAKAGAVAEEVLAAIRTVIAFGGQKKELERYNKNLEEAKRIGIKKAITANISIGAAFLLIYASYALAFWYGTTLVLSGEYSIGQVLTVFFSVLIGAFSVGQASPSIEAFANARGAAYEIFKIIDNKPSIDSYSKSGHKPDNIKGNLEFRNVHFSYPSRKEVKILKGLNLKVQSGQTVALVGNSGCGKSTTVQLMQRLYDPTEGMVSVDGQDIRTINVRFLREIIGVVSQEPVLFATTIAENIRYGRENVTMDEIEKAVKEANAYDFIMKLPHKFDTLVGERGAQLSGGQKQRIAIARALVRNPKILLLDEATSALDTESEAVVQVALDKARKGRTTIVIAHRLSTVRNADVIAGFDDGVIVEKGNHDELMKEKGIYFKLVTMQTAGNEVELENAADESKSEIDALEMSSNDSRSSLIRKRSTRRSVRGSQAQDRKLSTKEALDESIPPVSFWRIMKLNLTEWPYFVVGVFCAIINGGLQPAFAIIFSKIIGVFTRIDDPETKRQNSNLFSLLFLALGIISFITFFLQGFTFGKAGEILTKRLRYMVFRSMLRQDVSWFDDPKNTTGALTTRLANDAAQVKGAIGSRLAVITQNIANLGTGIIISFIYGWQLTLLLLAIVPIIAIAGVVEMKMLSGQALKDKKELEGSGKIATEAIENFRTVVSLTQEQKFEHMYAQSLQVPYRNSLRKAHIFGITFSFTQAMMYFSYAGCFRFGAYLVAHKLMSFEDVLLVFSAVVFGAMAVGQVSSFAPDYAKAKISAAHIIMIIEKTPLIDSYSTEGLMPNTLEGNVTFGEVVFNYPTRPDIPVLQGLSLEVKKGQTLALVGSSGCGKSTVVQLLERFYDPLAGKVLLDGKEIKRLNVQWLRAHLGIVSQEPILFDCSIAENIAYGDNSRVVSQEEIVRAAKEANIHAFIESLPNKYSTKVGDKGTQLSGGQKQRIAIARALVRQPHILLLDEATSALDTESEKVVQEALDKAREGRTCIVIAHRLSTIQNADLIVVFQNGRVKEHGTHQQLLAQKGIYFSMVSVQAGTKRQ

[3] = biological target: T1, Multidrug efflux ATP-binding/permease protein Rv0194 (Mycobacterium tuberculosis (strain ATCC 25618 / H37Rv)) (UniProt O53645); experiment: Inhibition of GFP-fused Mycobacterium tuberculosis H37Rv Rv0194 assessed as potentiation of ciprofloxacin-mediated antitubercular activity by measuring fold increase in ciprofloxacin growth inhibition at 0.3 ug/ml
T1 sequence (whole entry): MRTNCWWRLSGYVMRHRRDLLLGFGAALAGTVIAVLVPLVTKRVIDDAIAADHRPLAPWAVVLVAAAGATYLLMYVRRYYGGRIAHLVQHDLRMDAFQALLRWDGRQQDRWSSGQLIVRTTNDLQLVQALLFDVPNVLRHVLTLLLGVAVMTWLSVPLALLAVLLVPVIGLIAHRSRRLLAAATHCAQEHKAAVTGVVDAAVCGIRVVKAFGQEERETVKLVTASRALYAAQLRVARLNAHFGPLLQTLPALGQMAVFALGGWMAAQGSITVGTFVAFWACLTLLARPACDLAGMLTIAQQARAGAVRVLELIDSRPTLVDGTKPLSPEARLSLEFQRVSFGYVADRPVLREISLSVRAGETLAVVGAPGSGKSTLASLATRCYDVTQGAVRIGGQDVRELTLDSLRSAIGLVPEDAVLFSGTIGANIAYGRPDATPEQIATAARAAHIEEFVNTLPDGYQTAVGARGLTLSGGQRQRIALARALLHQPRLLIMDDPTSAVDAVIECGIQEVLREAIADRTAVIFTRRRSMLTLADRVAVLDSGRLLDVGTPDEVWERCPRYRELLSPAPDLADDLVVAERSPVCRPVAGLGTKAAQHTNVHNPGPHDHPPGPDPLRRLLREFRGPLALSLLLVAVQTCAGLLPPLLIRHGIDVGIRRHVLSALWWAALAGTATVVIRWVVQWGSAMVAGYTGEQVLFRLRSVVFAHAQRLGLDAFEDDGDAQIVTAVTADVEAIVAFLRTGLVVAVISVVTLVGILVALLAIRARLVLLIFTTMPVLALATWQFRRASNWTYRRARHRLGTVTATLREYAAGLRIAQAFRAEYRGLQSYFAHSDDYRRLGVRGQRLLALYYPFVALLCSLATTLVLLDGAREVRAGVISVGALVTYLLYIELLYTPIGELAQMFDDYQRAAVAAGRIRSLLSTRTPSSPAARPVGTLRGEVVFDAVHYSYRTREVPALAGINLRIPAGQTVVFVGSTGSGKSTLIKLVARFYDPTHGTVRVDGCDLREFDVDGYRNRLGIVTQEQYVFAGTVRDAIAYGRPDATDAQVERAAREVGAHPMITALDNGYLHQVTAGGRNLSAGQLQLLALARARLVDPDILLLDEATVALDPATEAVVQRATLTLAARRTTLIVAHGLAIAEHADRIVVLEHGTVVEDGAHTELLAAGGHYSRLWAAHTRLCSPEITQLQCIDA

[4] = biological target: T1, Multidrug efflux ATP-binding/permease protein Rv0194 (Mycobacterium tuberculosis (strain ATCC 25618 / H37Rv)); experiment: Inhibition of GFP-fused Mycobacterium tuberculosis H37Rv Rv0194 assessed as potentiation of ciprofloxacin-mediated antitubercular activity by measuring ciprofloxacin growth inhibition at 0.3 ug/ml (reference value: 19%)
How it was run: (§1)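 The antitubercular drug at set concentrations was tested alone and combined with the test compound held at 0.3 µg/mL. The GFP-expressing H37Rv growth assay was used: 7H9 with 10% OADC, 0.05% Tween 80 and 0.2% glycerol, seven days of culture, fluorescence at 485/528 nm, triplicates.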

[5] = biological target: T1, Multidrug efflux ATP-binding/permease protein Rv0194 (Mycobacterium tuberculosis (strain ATCC 25618 / H37Rv)); experiment: Inhibition of GFP-fused Mycobacterium tuberculosis H37Rv Rv0194 assessed as potentiation of clofazimine-mediated antitubercular activity by measuring clofazimine growth inhibition at 0.3 ug/ml (reference value: 39%); how it was run: as §1

Compound	inhibition of growth at 1 µg/mL [1] [%]	Ratio [2]	fold change (FC) [3]	growth inhibition (GI) [4] [%]	growth inhibition (GI) [5] [%]
CCOC(=O)C1=CN(c2ccc(OC)cc2)C=C(C(=O)OCC)C1c1ccc(OC)c(OC)c1	60	5.2			
CCOC(=O)C1=CN(c2ccccc2)C=C(C(=O)OCC)C1c1cccc(OC)c1	61	1.1			
CCOC(=O)C1=CN(c2ccccc2)C=C(C(=O)OCC)C1c1ccccc1	57	4.3			
CCOC(=O)C1=CN(c2ccc(OC)cc2)C=C(C(=O)OCC)C1c1cccc(OC)c1	41	3.4			
CCOC(=O)C1=CN(c2ccccc2)C=C(C(=O)OCC)C1c1ccc(OC)cc1	25				
CCOC(=O)C1=CN(c2ccc(OC)cc2)C=C(C(=O)OCC)C1c1ccccc1	60	3.9			
CCOC(=O)C1=CN(c2ccccc2)C=C(C(=O)OCC)C1c1ccc(OC)c(OC)c1	30	7.3	2.5	46	60
NNC(=O)c1ccncc1 [ISONIAZID]	97				
CCOC(=O)C1=CN(c2ccc(OC)cc2)C=C(C(=O)OCC)C1c1ccc(OC)cc1	35	1.2			
